Test [1] has as its system Akt-S473E. The test is described as follows: ELISA with immobilized Akt-S473E. The format is binding. A digest of the protocol: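 Akt1-S473E kinase domain, expressed in Hi5 insect cells, was immobilized on Ni-NTA plates. It was incubated with varying concentrations of biotinylated test peptide. Binding signal was normalized to the binding observed at saturation.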
(An ELISA detects its analyte on a solid surface through an enzyme-linked reagent.)

Test [2] has as its system Akt1. The test is described as follows: ELISA-based binding analysis over a range of kinase concentrations, Akt1. Particulars: Figure S18.
The subject of test [3] is GSK3β. The test can be described thus: ELISA-based binding analysis over a range of kinase concentrations, GSK3β. The following applies: Figure S18.
The subject of test [4] is Akt1-S473E-T308P. The test is described as follows: Competitive enzyme kinetic assays of Akt1 with triligand. The format is biochemical. Summed up: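 Akt1 kinase domain (S473E mimic, Hi5 insect-cell expressed, T308-phosphorylated form) assayed at varying peptide-substrate or ATP concentrations across varying test compound concentrations. KM and Vmax were fitted by nonlinear regression. Ki came from negative x-intercepts of Dixon plots (1/v vs [compound], varying ATP), and Ki' from intercepts of Cornish-Bowden plots ([peptide]/v vs [compound], varying peptide). Both are given as mean ± standard deviation.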

Test [5] deals with Akt1-S473E-T308P. The test can be described thus: Akt1 kinase inhibition test of candidate anchor sequences. The following applies: Figure S6. The format is biochemical.
Target sequence in this assay (P31749 150-480 S473E limits assumed): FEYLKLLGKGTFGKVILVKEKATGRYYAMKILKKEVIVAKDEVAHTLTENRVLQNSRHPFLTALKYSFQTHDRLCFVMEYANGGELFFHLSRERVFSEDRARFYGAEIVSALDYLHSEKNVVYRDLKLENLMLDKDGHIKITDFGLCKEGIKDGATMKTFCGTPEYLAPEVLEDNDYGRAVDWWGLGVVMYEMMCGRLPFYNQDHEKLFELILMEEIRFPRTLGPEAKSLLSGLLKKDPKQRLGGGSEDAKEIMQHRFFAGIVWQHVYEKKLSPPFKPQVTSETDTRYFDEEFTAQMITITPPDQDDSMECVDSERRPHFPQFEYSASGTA
Test [6] has as its system AKT in fixed OVCAR3 cells. The test is described as follows: Immunocytochemistry. It is filed as cell-based. Particulars: permeabilized OVCAR3 cells, unstimulated vs EGF+insulin. Summed up: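 OVCAR3 cells were left unstimulated or treated with EGF plus insulin, then fixed and permeabilized. They were stained with fluorescein-labelled test compound, and a fluorescein-conjugated anti-Akt monoclonal antibody served as benchmark. Akt localization was imaged by immunofluorescence microscopy.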

In test [7] the test system is Akt1-S473E-T308P. The following applies: read-out: KM (literature); ATP; ref 21 (Klein et. al.); cited from earlier work.
Test [8] deals with Akt1 kinase domain with the S473E mutation (Akt1-S473E).

Entries after “also recorded” stand apart in the source; their conditions may differ. Where two headings read alike, the source gives them in different places. Primed or numbered codes have the meaning given here. Biotin′ = not defined here; Az8 = not defined here

Consider five molecules from PMC3651860 (Journal of the American Chemical Society, 2011).

Consider “triligand: tertiary peptide Ac-Az8-RHERI-CONH2 conjugated to the biligand to form a biotinylated branched triligand (chain 1 VFYRLGY; chain 2 FWFLRG; not fully specified; N-terminal azido amino acid Az8 before V, joined through a 1,4-triazole to the Pra of the secondary peptide; C-terminal biotin | N-terminal propargylglycine (Pra) before F, joined through a 1,4-triazo)”, for which the “affinity for Akt1 (in words)” value in test [1] (comparison within anchor/biligand/triligand series) is on record as “only marginally improved over the biligand; also recorded: only a modest affinity improvement”. In addition, in test [2], the “change of affinity for Akt1, biligand to triligand” value was “increases modestly”. Further, the “decrease of affinity for GSK3β, biligand to triligand” value in test [3] is given as “approximately 2 fold”. Further, in test [4], the “inhibitory potency (in words)” value is recorded as “low micromolar inhibitory potency”. Moreover, the “effect on KM” value in test [4] (ATP is the varied substrate) is “no effect on KM”; in test [4] (peptide concentration is varied), “KM decreases”. In addition, in test [4] (increasing triligand concentration, varied [ATP] or varied [peptide]), the “effect on enzyme Vmax” value is “reduction in the enzyme Vmax for both substrates”. The inhibition mode entry was “noncompetitive inhibition” in test [4] (varied [ATP], variable [Triligand]); “Noncompetitive” in test [4] (varied [ATP], variable [Triligand], listed as Triligand); “uncompetitive inhibition” in test [4] (varied [Peptide], variable [Triligand]). Further, the “mode of inhibition / inhibitory mechanism, overall” value in test [4] (with respect to ATP and peptide substrates) is “allosteric mode of inhibition; also recorded: triligand inhibition occurs in a noncompetitive fashion; also recorded: not competitive with respect to either the peptide or ATP binding site; also recorded: allosteric mechanism”.
Az8-VFYRLGY-CONH2 [anchor peptide]: the “inhibition of the Akt1 kinase” value in test [5] (absence of the conjugated small molecule inhibitor (Ac7)) and in test [5] (presence of the conjugated small molecule inhibitor (Ac7)) was approximately 95% in each case. In test [1] (anchor peptide, Akt, assay of this value not stated at the place), this molecule came in with an affinity of more than 25 µM.
As for “fluorescein-labeled triligand: fluorescein-labeled triligand employed as an ICC imaging agent (chain 1 VFYRLGY; chain 2 FWFLRG; chain 3 RHERI; N-terminal azido amino acid Az8 before V, joined through a 1,4-triazole to the Pra of the secondary peptide | N-terminal propargylglycine (Pra) before F, joined through a 1,4-triazole to Az8 of the an)”, in test [6], the “Akt localization in ICC (in words)” value was “localization of Akt at the plasma membrane after cell stimulation”.
In general, Vmax refers to the top rate of the reaction or transport when substrate is in excess. For orientation: Km means the substrate concentration at which the rate is half of its maximum. As for `Nc1ncnc2c1ncn2[C@@H]1O[C@H](COP(=O)(O)OP(=O)(O)OP(=O)(O)O)[C@@H](O)[C@H]1O` [ATP, reference compound], the Vmax in test [4] (Akt1-S473E-T308P, V vs. [ATP], variable [Triligand], nonlinear regression) was 98996 ± 8242 pmol/min/mg. Further, the Km in test [4] (read-out: KM (this work), Akt1-S473E-T308P, nonlinear regression (GraphPad), V vs. [ATP], variable [Triligand]) was 213 ± 25 µM; in test [7], 155 µM.
By Kd is commonly meant the constant that tells how readily two partners part at equilibrium. A low value points to a tighter complex. As for {Ac-Az8}-VFYRLGY-{Biotin′} (reading uncertain; also: printed as Ac-Az8-VFYRLGY-Biotin) [biotinylated anchor peptide Ac-Az8-VFYRLGY-Biotin], in test [8], the Kd is more than 25 µM.
